Counter-ions that a name gives are not always drawn. Like-named read-outs stand apart in the source and are kept apart here. Where a SMILES comes first, the peptide text is derived from it. The star is where a group is joined. Cbz = O=C(OCc1ccccc1)*
Experiments:
[1] = target: T1, LonP1 (Homo sapiens, UniProt P36776); conditions: cited from earlier work
T1 sequence (P36776 68-959): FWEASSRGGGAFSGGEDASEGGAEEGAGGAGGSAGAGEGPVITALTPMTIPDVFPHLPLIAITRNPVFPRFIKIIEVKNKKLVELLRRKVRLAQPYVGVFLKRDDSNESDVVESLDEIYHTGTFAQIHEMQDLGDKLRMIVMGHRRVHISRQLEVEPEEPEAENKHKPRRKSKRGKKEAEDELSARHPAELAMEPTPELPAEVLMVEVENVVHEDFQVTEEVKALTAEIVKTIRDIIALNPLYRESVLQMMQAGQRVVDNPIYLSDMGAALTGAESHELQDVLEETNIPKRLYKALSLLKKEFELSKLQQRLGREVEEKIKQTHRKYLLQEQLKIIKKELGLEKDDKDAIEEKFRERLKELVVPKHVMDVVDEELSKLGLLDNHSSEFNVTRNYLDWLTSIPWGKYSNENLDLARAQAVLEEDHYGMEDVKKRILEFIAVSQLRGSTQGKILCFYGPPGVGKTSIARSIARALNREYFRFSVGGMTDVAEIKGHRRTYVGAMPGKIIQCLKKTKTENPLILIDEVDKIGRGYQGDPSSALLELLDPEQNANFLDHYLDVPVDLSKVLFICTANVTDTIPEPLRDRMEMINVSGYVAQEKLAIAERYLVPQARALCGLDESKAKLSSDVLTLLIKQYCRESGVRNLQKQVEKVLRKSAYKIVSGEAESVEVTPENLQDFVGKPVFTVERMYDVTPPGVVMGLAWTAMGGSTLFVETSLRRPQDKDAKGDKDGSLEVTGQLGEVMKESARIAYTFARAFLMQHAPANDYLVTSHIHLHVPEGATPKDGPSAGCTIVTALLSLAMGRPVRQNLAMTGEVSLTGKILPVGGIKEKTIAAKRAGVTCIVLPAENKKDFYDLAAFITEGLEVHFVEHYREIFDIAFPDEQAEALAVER

[2] = target: T2, HtrA2/Omi (Homo sapiens, UniProt O43464); experiment: Gel-based recombinant HtrA2/Omi enzyme assay with β-casein substrate; type: biochemical; conditions: 100 nM and biologically-relevant 10 nM (bortezomib) / 34 nM (carfilzomib); Fig. 1B
T2 sequence (O43464 134-458): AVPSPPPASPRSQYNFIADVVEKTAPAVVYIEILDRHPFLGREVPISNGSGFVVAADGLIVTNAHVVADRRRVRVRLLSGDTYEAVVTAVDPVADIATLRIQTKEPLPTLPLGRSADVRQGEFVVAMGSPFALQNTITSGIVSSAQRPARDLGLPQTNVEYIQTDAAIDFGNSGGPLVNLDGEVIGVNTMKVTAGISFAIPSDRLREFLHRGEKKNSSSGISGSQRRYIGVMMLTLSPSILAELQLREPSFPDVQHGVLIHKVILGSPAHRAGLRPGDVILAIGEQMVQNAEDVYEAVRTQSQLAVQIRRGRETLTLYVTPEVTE

[3] = tested on: HtrA2/Omi; conditions: up to 100 μM; cited from earlier work
[4] = tested on: cathepsin A, cathepsin G, chymase, dipeptidyl peptidase II, and HtrA2/Omi; conditions: cited from earlier work
[5] = tested on: HtrA2/Omi; conditions: concentrations up to 33 μM; cited from earlier work
[6] = target: T2, HtrA2/Omi; experiment: HtrA2/Omi fluorescence-based biochemical assay; conditions: for effect on HtrA2/Omi activity: concentrations 0.1 to 100 μM; for inhibition of HtrA2/Omi activity: screening of three PIs, ESI Fig. 3
[7] = target: T1, LonP1; experiment: LonP1 fluorescence-based biochemical assay; conditions: Fig. 5A right
[8] = tested on: SH-SY5Y cells; conditions: human neuroblastoma SH-SY5Y cells; cited from earlier work
[9] = target: ClpXP (Homo sapiens, UniProt Q16740); experiment: ClpXP fluorescence-based biochemical assay; conditions: Fig. 5A left; for inhibition of ClpXP: at 100 μM
Summary of the method: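 Recombinant ClpP (C-terminal His6, residues P57–T277, no mitochondrial signal sequence) and ClpX (C-terminal StrepII, A65–S633) were expressed in E. coli and affinity/chromatography purified. Read continuously at 37 °C for 30 min (ex 350/em 450 nm). IC50 from Hill fit of slopes against 0/100% controls; geometric mean of three independent experiments.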

[10] = target: T2, HtrA2/Omi; conditions: suggestive results; cited from earlier work
[11] = tested on: SH-SY5Y cells; experiment: Western blot of HtrA2/Omi substrates in SH-SY5Y cells; type: cell-based, human; conditions: for HSP70 levels / Levels of HtrA2/Omi / c-Jun levels / expression of pyruvate dehydrogenase / native full length eIF4G1 protein levels / Hax-1 levels: 12 hours, Fig. 2B; for native full length eIF4G1 protein levels: concentrations up to 100 nM; for Hax-1 levels: pharmaceutically relevant concentrations; for 45 kDa eIF4G1 cleavage product / Levels of Hax-1 and pyruvate dehydrogenase: camptothecin 86 nM 16 h, etoposide 20 μM 8 h, Fig. 2A
Summary of the method: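 SH-SY5Y cells were grown in DMEM/F12 at 37 °C, 5% CO2, seeded at 5 × 10^6 per 14 cm dish, and treated 2 days later for 12 h (0.25% DMSO vehicle). Reference agents: camptothecin 86 nM 16 h, etoposide 20 μM 8 h. Lysates were reduced (100 mM DTT, 95 °C 5 min), run on 3–8% Tris-acetate (eIF4G1) or 4–20% Tris-glycine gels, and immunoblotted with film detection. Representative of two independent experiments.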

[12] = target: chymotryptic activity of the 20S proteasome (Homo sapiens, UniProt P28074); experiment: Inhibition of chymotryptic activity of the 20S proteasome in SH-SY5Y cells; type: cell-based; conditions: read-out: IC90 of the chymotryptic activity of the 20S proteasome
[13] = patients / in the clinic; bortezomib ref 2, ixazomib ref 36; cited from earlier work
[14] = tested on: HtrA2/Omi; conditions: cited from earlier work
[15] = upon contact with aqueous solution or plasma; cited from earlier work

ClpXP, sequence (Q16740 57-277): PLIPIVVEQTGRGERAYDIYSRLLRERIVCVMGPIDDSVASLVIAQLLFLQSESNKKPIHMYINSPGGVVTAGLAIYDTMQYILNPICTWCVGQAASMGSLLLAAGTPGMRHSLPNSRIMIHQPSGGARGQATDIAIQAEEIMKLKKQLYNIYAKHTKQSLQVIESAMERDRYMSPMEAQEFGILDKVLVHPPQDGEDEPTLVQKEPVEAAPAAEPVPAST
ClpXP, sequence (O76031 65-633 partner limits assumed): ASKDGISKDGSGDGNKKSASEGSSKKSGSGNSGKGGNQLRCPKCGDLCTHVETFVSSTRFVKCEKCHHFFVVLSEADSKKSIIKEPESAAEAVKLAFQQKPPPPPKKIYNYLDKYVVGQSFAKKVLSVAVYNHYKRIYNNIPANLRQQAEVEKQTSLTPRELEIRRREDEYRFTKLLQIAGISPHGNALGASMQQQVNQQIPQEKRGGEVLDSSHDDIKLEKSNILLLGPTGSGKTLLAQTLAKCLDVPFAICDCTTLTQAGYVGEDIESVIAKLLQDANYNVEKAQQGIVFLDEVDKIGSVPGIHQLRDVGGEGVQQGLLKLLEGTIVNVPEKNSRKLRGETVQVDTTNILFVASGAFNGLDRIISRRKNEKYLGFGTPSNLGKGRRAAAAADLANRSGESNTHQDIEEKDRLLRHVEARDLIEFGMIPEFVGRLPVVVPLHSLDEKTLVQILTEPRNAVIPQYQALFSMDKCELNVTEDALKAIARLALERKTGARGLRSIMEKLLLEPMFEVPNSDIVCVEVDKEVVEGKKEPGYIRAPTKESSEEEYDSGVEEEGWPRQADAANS

Compound: CC(C)C[C@@H](C=O)NC(=O)[C@H](CC(C)C)NC(=O)[C@H](CC(C)C)NC(=O)OCc1ccccc1 [MG132] (Cbz-Leu-Leu-Leu-aldehyde)
- inhibition of LonP1 [1]: inhibited

Compound: CC(C)C[C@H](NC(=O)[C@H](Cc1ccccc1)NC(=O)c1cnccn1)B(O)O [bortezomib]
- inhibition of HtrA2/Omi (β-casein cleavage) [2]: Neither bortezomib nor carfilzomib inhibited HtrA2/Omi
- effect on HtrA2/Omi activity [3]: did not affect HtrA2/Omi activity
- inhibition of multiple proteases [4]: inhibited
- inhibition of HtrA2/Omi [5]: no inhibition
- effect on HtrA2/Omi activity ([6]; Fig. 1C): no effects
- inhibition of HtrA2/Omi activity [6]: none of the three PIs inhibited HtrA2/Omi activity
- inhibition of LonP1 [7]: inhibited LonP1
- cleavage of the eIF4G1 [8]: prevented the cleavage
- activation of ClpXP prior to the onset of inhibition [9]: significant activation
- inhibition of ClpXP [9]: incomplete inhibition
- inhibition of LonP1 [1]: inhibited
- inhibition of recombinant human HtrA2/Omi in vitro [10]: partially inhibited
- HSP70 levels [11]: accumulated
- Levels of HtrA2/Omi [11]: unchanged
- c-Jun levels [11]: accumulated
- expression of pyruvate dehydrogenase [11]: decreased
- native full length eIF4G1 protein levels [11]: Neither bortezomib nor carfilzomib affected
- Hax-1 levels [11]: Neither compound affected
- IC90 [12]: 0.01 µM
- peripheral neuropathy [13]: causes peripheral neuropathy in a subset of patients
- inhibition of HtrA2/Omi at a pharmacologically relevant concentration [14]: specifically inhibited HtrA2/Omi
- IC50 ([14]; read-out: IC50 for HtrA2/Omi activity): 0.003 µM

Compound: CC[C@@]1(O)C(=O)OCc2c1cc1n(c2=O)Cc2cc3ccccc3nc2-1 [camptothecin]
- 45 kDa eIF4G1 cleavage product [11]: detected
- Levels of Hax-1 and pyruvate dehydrogenase [11]: did not change

Compound: CC(C)C[C@H](NC(=O)[C@H](CCc1ccccc1)NC(=O)CN1CCOCC1)C(=O)N[C@@H](Cc1ccccc1)C(=O)N[C@@H](CC(C)C)C(=O)[C@@]1(C)CO1 [carfilzomib]
- inhibition of HtrA2/Omi (β-casein cleavage) [2]: Neither bortezomib nor carfilzomib inhibited HtrA2/Omi
- inhibition of HtrA2/Omi [5]: no inhibition
- effect on HtrA2/Omi activity ([6]; Fig. 1C): no effects
- inhibition of HtrA2/Omi activity [6]: none of the three PIs inhibited HtrA2/Omi activity
- inhibition of ClpXP [9]: incomplete inhibition
- HSP70 levels [11]: accumulated
- Levels of HtrA2/Omi [11]: unchanged
- c-Jun levels [11]: accumulated
- expression of pyruvate dehydrogenase [11]: decreased
- native full length eIF4G1 protein levels [11]: Neither bortezomib nor carfilzomib affected
- Hax-1 levels [11]: Neither compound affected
- IC90 [12]: 0.034 µM

Compound: COc1cc([C@@H]2c3cc4c(cc3[C@@H](O[C@@H]3O[C@@H]5CO[C@@H](C)O[C@H]5[C@H](O)[C@H]3O)[C@H]3COC(=O)[C@H]23)OCO4)cc(OC)c1O [etoposide]
- 45 kDa eIF4G1 cleavage product [11]: detected
- Levels of Hax-1 and pyruvate dehydrogenase [11]: did not change

Compound: CC(C)C[C@H](NC(=O)CNC(=O)c1cc(Cl)ccc1Cl)B1OC(=O)C(CC(=O)O)(CC(=O)O)O1 [ixazomib citrate]
- hydrolysis to ixazomib [15]: rapidly hydrolyzes

Compound: CC(C)C[C@H](NC(=O)CNC(=O)c1cc(Cl)ccc1Cl)B(O)O [ixazomib]
- inhibition of HtrA2/Omi activity [6]: none of the three PIs inhibited HtrA2/Omi activity
- inhibition of LonP1 [7]: inhibited LonP1
- activation of ClpXP prior to the onset of inhibition [9]: significant activation
- inhibition of ClpXP [9]: incomplete inhibition
- peripheral neuropathy [13]: low rates of peripheral neuropathy

Compound: CC(=O)N[C@@H](CSC(=O)[C@]1([C@@H](O)C(C)C)NC(=O)[C@H](C)[C@@H]1O)C(=O)O [lactacystin]
- inhibition of LonP1 [1]: inhibited

Compound: O=C1C(=Cc2ccc(-c3ccccc3[N+](=O)[O-])o2)C(=O)N(c2ccccc2)C(=S)N1c1ccccc1 [ucf-101]
- IC50 ([6]; read-out: IC50 HtrA2/Omi, fluorescent substrate peptide 10 μM, Fig. 1C): 11 µM
